OPRM1-OPRD1 inv – mu-delta opioid heterodimer inverse agonism; P35372+P41143; cell-based MOR-DOR heterodimer luminescence; inhibition, % at 9.3 µM; 0.21% of 340,000 active; AID 504357; in the data active = inhibition above about 22%, passing the limit was not always enough
MC4R ag barr – human MC4R agonism via beta-arrestin; P32245; U2OS MC4R beta-arrestin complementation, luminescence; percent of melanotan II response, DMSO zero; activation, % at 8.9 µM; 0.98% of 360,000 active;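 active = activation above a per-plate cutoff, the mean activation of sample wells on that plate plus 3 SD, cut at about 8% in these data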
Target sequence (P32245 whole entry, looked up): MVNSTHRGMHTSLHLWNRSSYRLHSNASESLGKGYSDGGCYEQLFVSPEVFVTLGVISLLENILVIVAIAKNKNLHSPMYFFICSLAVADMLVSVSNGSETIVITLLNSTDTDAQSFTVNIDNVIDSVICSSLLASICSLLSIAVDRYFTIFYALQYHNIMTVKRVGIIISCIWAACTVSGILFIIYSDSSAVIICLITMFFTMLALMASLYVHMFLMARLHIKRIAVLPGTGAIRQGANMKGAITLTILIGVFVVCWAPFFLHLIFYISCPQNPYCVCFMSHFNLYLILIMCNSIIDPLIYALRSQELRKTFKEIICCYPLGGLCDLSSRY
MC4R antag cAMP – antagonists of human melanocortin 4 receptor (MC4R). 0.48% of 360,000 active. inhibition, % at 6.5 µM. MC4R-expressing cells, MTII-stimulated cAMP, LANCE TR-FRET. AID 540295;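 active = inhibition above its plate's cutoff, the mean of tested wells on that plate plus 3 SD, cut at about 29% in these data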
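Material: human MC4R-expressing U2OS cells. Probe or stimulus: Melanotan II challenge. Dosing: 6.5 µM single dose. Times: 30-min compound, 1-h challenge, 1-h detection, room temperature. Technique: TR-FRET with Eu-cAMP and labeled anti-cAMP, 671 nm. Replication: singlicate.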
HTR5A ag – HTR5A agonism, opioid heterodimer counter-screen. P47898. HTR5A agonist assay, luminescence, cell-based. activation, % at 9.3 µM. 0.61% of 340,000 active; in the data active = activation mostly above about 9.5%, no sharp cut-off; inactive = mostly below about 7.6%
MOR-DOR ag – OPRM1-OPRD1 heterodimerization agonism; P35372+P41143; cells, luminescence; activation, % at 9.3 µM; 0.3% of 340,000 active; AID 504326; in the data active = activation above about 18%
HTR5A inv ctr – counter-screen for OPRM1-OPRD1 inverse agonists: human HTR5A inverse agonism; inhibition, % at 9.3 µM; 0.083% of 340,000 active; P47898; HTR5A cell line, luminescence; in the data active = inhibition mostly above about 23%, no sharp cut-off; inactive = mostly below about 18%
Large screens that a line does not name were inactive. In the library only some 2.4% were active in any assay of this set; here they are far more common.

COc1ccccc1C(=O)N/C(=C\c1cn(C)c2ccccc12)C(=O)N1CCOCC1	HTR5A ag 11
Cc1onc(-c2c(Cl)cccc2Cl)c1C(=O)Nc1nc(C(C)(C)C)cs1	none
COc1ccc(C(=O)COC(=O)CCN2C(=O)C3C4CC(C(Br)C4Br)C3C2=O)cc1 (stereo not drawn)	none
CS(=O)(=O)c1ccc(Sc2nc3ccccc3[nH]2)c([N+](=O)[O-])c1	none
CN1CCN(c2ccccc2NC(=O)c2ccc(-c3cccc(Cl)c3)o2)CC1	MOR-DOR ag 62
CC1=C(C)CC(C(=O)Nc2cccc([N+](=O)[O-])c2)C(C(=O)O)C1 (stereo not drawn)	none
Cc1nn(-c2ccccc2)c(Cl)c1CN(C(=O)CCl)c1cccc2ccccc12	HTR5A ag 40, MOR-DOR ag 52
CC(C)NS(=O)(=O)c1ccc(NC(=O)C(C)OC(=O)CCC2CCCC2)cc1 (stereo not drawn)	MC4R ag barr 8.4
Cc1onc(-c2ccccc2Cl)c1C(=O)Oc1cc(N)n(S(=O)(=O)c2ccc(F)cc2)n1	MC4R antag cAMP 29
C=CCN1C=C2C(=O)C(C)(OC(=O)C3CCCC3)C(=O)C(c3ccccc3)=C2C=C1CCCC(=O)OC (stereo not drawn)	HTR5A ag 12.2
Cc1ccc(S(=O)(=O)NC(=O)C2(C)CCN2C(=O)Cc2ccc(C(C)(C)C)cc2)nc1 (stereo not drawn)	none (no result: OPRM1-OPRD1 inv, HTR5A ag, MOR-DOR ag, HTR5A inv ctr)
CCOc1ccc(S(=O)(=O)Nc2ccc(Cl)cn2)c(C)c1C	none
CCCNC(=S)N1CCN(Cc2ccc3c(c2)OCO3)CC1	HTR5A ag 11.6
C/C(=N\NC(=O)c1nnn(-c2nonc2N)c1CN1CCC(C)CC1)c1ccc(Br)cc1	none (no result: OPRM1-OPRD1 inv, HTR5A ag, MOR-DOR ag, HTR5A inv ctr)
Cc1cc(C)cc(NC(=O)COc2coc(CN3CCc4ccccc43)cc2=O)c1	MC4R ag barr 9.2
Cc1ccc(NC(=O)COc2coc(CN3CCc4ccccc43)cc2=O)c(C)c1	none
Cc1cc(C)c(S(=O)(=O)NCCc2ccccc2)c(C)c1	MC4R ag barr 8.4
CCN(CC)S(=O)(=O)c1ccc(-c2nnc(SCc3nnc(-c4ccccc4)o3)o2)cc1	MC4R ag barr 8.4
NNc1nc(-c2ccccc2)nc(-c2ccccc2)c1Br	none
CC1(C)C(=O)Nc2ccccc2N1C(=O)COC(=O)c1cc(S(C)(=O)=O)ccc1Cl	none
Cc1nnc(-c2ccccc2)nc1N(C)C	HTR5A ag 11
CCOC(=O)[C@H]1[C@H]2COc3ccc(OC)cc3[C@@H]2N2C(=O)CN(C)C(=O)[C@@]12C	none
CC(=O)Nc1ccc(-c2ccnc3c2CC(C(=O)NCc2ccccc2)O3)cc1 (stereo not drawn)	none (no result: OPRM1-OPRD1 inv, HTR5A ag, MOR-DOR ag, HTR5A inv ctr)
CC(=O)c1ccc(NC(=O)C(C)n2nc(-c3ccccc3)c3cc(Cl)ccc32)cc1 (stereo not drawn)	none
COc1cc([N+](=O)[O-])cc(/C=N/NC(=O)c2ccc(NC(=O)c3ccc(C)cc3)cc2)c1O	none
CCOc1ccccc1CN1CCNC(=O)C1CC(=O)N(C)C1CCOCC1 (stereo not drawn)	none
Fc1ccccc1NC(=S)N1CCN(Cc2ccc3c(c2)OCO3)CC1	HTR5A ag 12.0
CCOC(=O)N1CCc2c(sc3c2C(=O)NC(c2ccccc2)N3)C1 (stereo not drawn)	MC4R ag barr 9.0
Cc1cc(NC(=O)COC(=O)c2cccc(OCc3ccccc3)c2)no1	MC4R ag barr 8.5
Cc1cccc(OCCCC(=O)Nc2ccc(N3CCCCC3)cc2)c1	MC4R ag barr 11
CCCCc1ccc(NC(=S)N2CCCC2)cc1	HTR5A ag 12.3
CCN(CC)C(=O)C(=O)N/N=C/c1cccc(Br)c1	none
COc1cccc(-c2csc(N3CCN(CC(=O)NNC(=O)c4ccc(Br)cc4)CC3)n2)c1	MC4R ag barr 10.0
COc1ccc(CN(C)C(=O)c2cccc(NC(=O)CC3SC(N4CCCCC4)=NC3=O)c2)c(OC)c1 (stereo not drawn)	HTR5A ag 11
O=C(CCNC(=O)C1CCN(S(=O)(=O)c2ccc(F)cc2)CC1)Nc1nccs1	HTR5A ag 10
O=C(CN1C(=O)/C(=C/c2ccccc2)SC1=S)NC1C=CS(=O)(=O)C1 (stereo not drawn)	HTR5A ag 12
O=C(Nc1ccccc1Cl)C(Cl)C(=O)c1ccccc1 (stereo not drawn)	OPRM1-OPRD1 inv 52
O=C(Nc1nnc([C@H]2C[C@H](O)[C@@H](CO)O2)s1)NC1CCCCC1	none (no result: OPRM1-OPRD1 inv, HTR5A ag, MOR-DOR ag, HTR5A inv ctr)
COc1ccc(NC(=O)CCC(=O)Nc2nnc(C(C)C)s2)cc1Cl	HTR5A ag 12.0
COC(=O)N/N=C/c1ccccc1OCCOc1ccc(OC)cc1	none
CC(C)(C)c1cc(CCC(=O)NN)cc(C(C)(C)C)c1O	HTR5A ag 12
CC1Cc2ccccc2N1C(=O)COC(=O)c1cccnc1Cl (stereo not drawn)	HTR5A ag 11
Cc1ccc(-n2nc3c(=O)n(CCCC(=O)N4CCC(C(N)=O)CC4)nc(C)c3c2C)cc1	none
CCNC(=O)C1CCCN(C(=O)c2cccc(Cl)c2)CC1 (stereo not drawn)	none (no result: OPRM1-OPRD1 inv, HTR5A ag, MOR-DOR ag, HTR5A inv ctr)
CCC1CCCCN1C(=O)Cn1c(=O)n(CCCC(=O)NCc2ccco2)c(=O)c2sccc21 (stereo not drawn)	none
O=C(c1ccccc1F)N1C(=O)c2cccc3cccc1c23	HTR5A ag 12
Cc1ccc(CC(=O)NNC(=O)c2cccs2)cc1C	none
CC(C)C(C(=O)OCC(=O)c1cccc([N+](=O)[O-])c1)N1C(=O)[C@@H]2[C@H]3CC[C@H](C3)[C@@H]2C1=O (stereo partly drawn)	none
COc1ccccc1N1CCN(C(=O)c2ccc(N(C)S(=O)(=O)c3ccccc3)cc2)CC1	none
CCOC(=O)Cn1nc2sc3ccccc3n2c(=O)c1=O	none
O=C1C(Cc2ccccc2)Nc2ncnc(N3CCN(c4ccccc4)CC3)c2N1Cc1ccc(Cl)cc1 (stereo not drawn)	OPRM1-OPRD1 inv 57, HTR5A inv ctr 53
COc1cccc(/C=N/NC(=S)NC2CC3CCC2C3)c1OC (stereo not drawn)	none
O=C(Nc1ccncc1)c1cc(-c2ccccc2)nc2ccccc12	MC4R ag barr 9.3 (no result: OPRM1-OPRD1 inv, HTR5A ag, MOR-DOR ag, HTR5A inv ctr)
Cc1ccc(Nc2ncnc(-n3cccc3)n2)cc1Cl	none
O=C(CSc1nc(=O)[nH]c2c1CCCC2)Nc1cc(C(F)(F)F)cc(C(F)(F)F)c1	none
COc1ccccc1CC(=O)Nc1cc(OC)c(NC(=O)c2ccccc2)cc1OC	none
O=[n+]1cc(-c2ccccc2)n([O-])c2c1CCCCC2	HTR5A ag 11
CCOC(=O)N/N=C/c1cn(Cc2ccc(Cl)cc2)c2ccccc12	MC4R ag barr 8.8
Cc1ccc(Nc2nnc(SC3CCOC3=O)s2)cc1 (stereo not drawn)	none
COc1ccc(Cl)cc1NC(=O)COC(=O)CCCC1=NS(=O)(=O)c2ccccc2N1	none
C#CCOCCOCCOCCNc1nc(N2CCN(C(=O)[C@H](C)n3cc(CCC(=O)O)nn3)CC2)nc(N2CCN(C(=O)[C@H](CCCCN)n3cc(CCCC)nn3)CC2)n1	none
CCc1ccc(C(=O)C(C)OC(=O)c2nc3nc(C)cc(C)n3n2)cc1 (stereo not drawn)	none
COc1ccc(CCN(C)Cc2nc(Cc3ccc(OC)c(OC)c3)no2)cc1OC	none
CCOc1ccc(OCC(=O)Nc2ccccc2C(F)(F)F)cc1	none
O=C(Nc1ccc(Oc2c(F)c(F)c(F)c(F)c2F)cc1)OC1CCN2Cc3ccccc3N=C12 (stereo not drawn)	MC4R ag barr 9.3
CCCCc1c(C)nn(-c2nnc3c4ccccc4n(C)c3n2)c1C	HTR5A ag 12
CCn1c(=S)sc2c(=O)n(CC(=O)Nc3ccc(Cl)cc3)c(C)nc21	MC4R ag barr 8.6

Screens (PubChem BioAssay)
